{"source": "ChEMBL document CHEMBL2424620", "about": "“β2-Adrenoceptor agonists in the regulation of mitochondrial biogenesis” (Bioorg Med Chem Lett, 2013)", "key": {"RPT [1]": {"tested_on": "RPT", "assay": "Induction of Mitochondrial biogenesis in rabbit RPT cells at 10 to 3000 nM after 24 hrs by FCCP-OCR assay relative to control", "format": "functional, cell-based", "conditions": "Oryctolagus cuniculus", "outline": "(§1)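 Primary cultures of rabbit renal proximal tubule cells, grown under improved conditions favouring aerobic respiration, were exposed to compound (10–3,000 nM) for 24 h. FCCP-uncoupled oxygen consumption rate was then read on a Seahorse XF-96. Plates included vehicle (DMSO <0.5%), SRT1720 10 μM positive control and blanks. Results are expressed as a ratio or percent fold change versus DMSO, mean ± s.e.m., N=4. A ratio >1.15 was classed as MB.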"}, "RPT [2]": {"tested_on": "RPT", "assay": "Induction of Mitochondrial biogenesis in rabbit RPT cells after 24 hrs by FCCP-OCR assay relative to control", "format": "functional, cell-based", "conditions": "Oryctolagus cuniculus", "outline": "as §1"}, "[3]": {"molecular_target": "Beta-2 adrenergic receptor (Homo sapiens, UniProt P07550)", "sequence (P07550 whole entry)": "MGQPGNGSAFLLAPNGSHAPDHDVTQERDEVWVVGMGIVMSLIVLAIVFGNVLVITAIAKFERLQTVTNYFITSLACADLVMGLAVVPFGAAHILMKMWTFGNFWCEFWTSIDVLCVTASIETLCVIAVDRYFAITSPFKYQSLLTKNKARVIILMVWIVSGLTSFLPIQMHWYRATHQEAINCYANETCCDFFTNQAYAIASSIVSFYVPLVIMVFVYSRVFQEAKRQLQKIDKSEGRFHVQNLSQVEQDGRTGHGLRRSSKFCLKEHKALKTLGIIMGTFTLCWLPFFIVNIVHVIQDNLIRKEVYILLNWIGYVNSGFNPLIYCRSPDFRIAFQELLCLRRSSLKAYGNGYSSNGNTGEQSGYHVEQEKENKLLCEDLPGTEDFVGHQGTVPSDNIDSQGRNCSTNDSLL", "assay": "Binding affinity to beta-2 adrenergic receptor (unknown origin) at 1 to 10000 nM"}}, "note": "pKd: −log10 of the molar value. Active and inactive are the calls of the source. The calls are words filed in the database; no cut-off is given here."}
{"smiles": "CC(C)(C)NCC(O)c1cc(Cl)c(N)c(Cl)c1", "note": "(stereo unspecified)", "values": [{"measurement": "Activity", "setting": "RPT [1]", "result": "inactive"}]}
{"smiles": "CC(C)(C)NCC(O)c1cc(O)cc(O)c1", "note": "(stereo unspecified)", "values": [{"measurement": "Activity", "setting": "RPT [2]", "result": "Active"}]}
{"smiles": "CC(C)NCC(O)c1ccc(O)c(O)c1", "note": "(stereo unspecified)", "values": [{"measurement": "Activity", "setting": "RPT [1]", "result": "inactive"}]}
{"smiles": "CC(Cc1ccc(O)cc1)NCC(O)c1cc(O)cc(O)c1", "note": "(stereo unspecified)", "values": [{"measurement": "Activity", "setting": "RPT [1]", "result": "Active"}]}
{"smiles": "CNCCC(Oc1ccccc1OC)c1ccccc1", "note": "(stereo unspecified)", "values": [{"measurement": "Activity", "setting": "RPT [1]", "result": "Active"}]}
{"smiles": "CNCC[C@@H](Oc1ccccc1C)c1ccccc1", "values": [{"measurement": "Activity", "setting": "RPT [1]", "result": "Active"}]}
{"smiles": "C[C@@H](NCCc1ccc(O)cc1)[C@@H](O)c1ccc(O)cc1", "note": "(relative stereo) [rel-RITODRINE]", "values": [{"measurement": "Activity", "setting": "RPT [2]", "result": "Active"}, {"measurement": "pKd", "setting": "[3]", "result": 9.30}]}
{"smiles": "CCC(NC1CCCC1)C(O)c1ccc(O)c(O)c1", "note": "(stereo unspecified) [CYCLOPENTYLBUTANEPHARINE]", "values": [{"measurement": "Activity", "setting": "RPT [2]", "result": "Active"}, {"measurement": "pKd", "setting": "[3]", "result": 8.00}]}
{"smiles": "CCC(NC(C)C)C(O)c1ccc(O)c(O)c1", "note": "(stereo unspecified) [ISOETHARINE]", "values": [{"measurement": "pKd", "setting": "[3]", "result": 6.00}, {"measurement": "Activity", "setting": "RPT [1]", "result": "inactive"}]}
{"smiles": "CC(C)NCC(O)c1cc(O)cc(O)c1", "note": "(stereo unspecified) [METAPROTERENOL]", "values": [{"measurement": "Activity", "setting": "RPT [2]", "result": "Active"}, {"measurement": "pKd", "setting": "[3]", "result": 6.30}]}
{"smiles": "CCC(NC(C)C)C(O)c1ccc(O)c2[nH]c(=O)ccc12", "note": "(stereo unspecified) [PROCATEROL]", "values": [{"measurement": "pKd", "setting": "[3]", "result": 7.10}, {"measurement": "Activity", "setting": "RPT [1]", "result": "Active"}]}
